How the values were obtained:
HUVEC = test: Antiangiogenic activity in HUVEC assessed as inhibition of VEGF-induced proliferation after 3 days by WST-8 assay; format: functional, cell-based; settings: Homo sapiens, 72 h
Method in brief: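 HUVEC seeded and incubated 1 day, then VEGF plus test compound added; cell number counted after 3 further days of incubation. Growth rate calculated relative to control; IC50 is concentration giving half inhibition of VEGF-induced proliferation, in nM.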

CYP3A4 = CYP3A4 (Homo sapiens, UniProt P08684); test: Inhibition of CYP3A4 at 10 uM using testosterone as substrate; format: ADME; settings: probe testosterone
Method in brief: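 CYP3A4 inhibition measured as percent inhibition at 10 μM test compound, testosterone as substrate.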

B16 = test: Antitumor activity against mouse B16 cells xenografted in C57BL/6N mouse assessed as tumor growth at 100 mg/kg, po qd for 10 days relative to control; format: functional; settings: B16, 240 h
Method in brief: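 B16 cell suspension injected subcutaneously under anesthesia into female C57BL/6 mice, six weeks old. Compound suspension given orally once daily; ten days after cell injection, tumors excised and weighed, anti-cancer effect calculated relative to control.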

Rattus norvegicus [1] = test: Antiinflammatory activity in Lewis rat adjuvant arthritis model assessed as inhibition of paw edema at 10 mg/kg, po qd for 20 days relative to control; format: functional; settings: 480 h
Rattus norvegicus [2] = test: Antiangiogenic activity in Brown Norway rat assessed as inhibition of laser-induced neovascularization incidence rate at 3 mg/kg, po qd for 7 days relative to control; format: functional; settings: 168 h
Method in brief: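 Male Brown Norway rats, eight weeks old, under anesthesia and mydriasis; krypton laser photocoagulation of Bruch's membrane. Compound suspension given orally once daily. Seven days after photocoagulation, fluorescein injected via tail vein, fundus photographed, fluorescence leaks counted; neovascularization incidence rate compared with control.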

Rattus norvegicus [3] = species: Rattus norvegicus; test: animal or person; settings: Brown Norway, po, 168 h, read-out: INH

Sequence of CYP3A4 (P08684 whole entry): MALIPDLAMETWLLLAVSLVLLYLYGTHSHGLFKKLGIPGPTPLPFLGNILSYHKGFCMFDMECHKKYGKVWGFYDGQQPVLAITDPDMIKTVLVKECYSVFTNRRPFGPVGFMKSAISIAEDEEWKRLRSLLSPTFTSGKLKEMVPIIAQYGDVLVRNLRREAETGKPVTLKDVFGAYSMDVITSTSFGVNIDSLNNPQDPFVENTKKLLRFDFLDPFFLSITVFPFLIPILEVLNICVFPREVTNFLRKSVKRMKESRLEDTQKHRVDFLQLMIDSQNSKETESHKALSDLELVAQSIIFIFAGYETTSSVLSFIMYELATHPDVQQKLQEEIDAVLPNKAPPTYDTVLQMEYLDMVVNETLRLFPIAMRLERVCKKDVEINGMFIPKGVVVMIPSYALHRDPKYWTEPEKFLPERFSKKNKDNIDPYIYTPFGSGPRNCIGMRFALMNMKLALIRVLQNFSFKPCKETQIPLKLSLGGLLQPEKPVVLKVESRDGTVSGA

Compound | inhibition at 10 µM (CYP3A4) | IC50 (HUVEC) | other results
Clc1ccc(Nc2nnc(Cc3ccncc3)c3ccccc23)cc1 [VATALANIB] | – | – | inhibition in vivo at 10 mg/kg (Rattus norvegicus [1]): 23%
Cc1cc(C)cc(NC(=O)c2cccnc2SCc2ccnc(C)c2)c1 | – | 68 nM | –
CNC(=O)c1cc(CSc2ncccc2C(=O)Nc2cc(C)cc(C)c2)ccn1 | – | 18 nM | –
Cc1cc(C)cc(NC(=O)c2cccnc2SCc2cc[n+](C)cc2)c1 | – | > 2000 nM | –
NCC(=O)Nc1cc(CSc2ncccc2C(=O)Nc2ccc(OC(F)(F)F)cc2)ccn1 | – | 49 nM | –
COC(=O)Nc1cc(CSc2ncccc2C(=O)Nc2cc(C)cc(C)c2)ccn1 | – | 15 nM | –
Cc1cc(C)cc(NC(=O)c2cccnc2SCc2ccnc(NC(=O)CN(C)C)c2)c1 | – | 22 nM | –
COc1cc(CSc2ncccc2C(=O)Nc2cc(C)cc(C)c2)ccn1 | – | 100 nM | –
Cc1cc(C)cc(NC(=O)c2cccnc2SCc2ccnc(N3CCOCC3)c2)c1 | – | 84 nM | –
CNC(=O)Nc1cc(CSc2ncccc2C(=O)Nc2ccc(OC(F)(F)F)cc2)ccn1 | – | 20 nM | –
CCC(=O)Nc1cc(CSc2ncccc2C(=O)Nc2cc(C)cc(C)c2)ccn1 | – | 1.8 nM | –
CC(=O)N(C)c1cc(CSc2ncccc2C(=O)Nc2cc(C)cc(C)c2)ccn1 | – | 65 nM | –
CNc1cc(CSc2ncccc2C(=O)Nc2cc(C)cc(C)c2)ccn1 | – | 21 nM | –
Cc1cc(C)cc(NC(=O)c2cccnc2SCc2ccnc(NC(=O)CO)c2)c1 | – | 6.6 nM | –
O=C(CNCCCO)Nc1cc(CSc2ncccc2C(=O)Nc2ccc(OC(F)(F)F)cc2)ccn1 | 33% | 26 nM | inhibition in vivo at 100 mg/kg (B16): 79%
C[C@H]1C[C@H]2[C@@H]3CCC4=CC(=O)C=C[C@]4(C)[C@@]3(F)[C@@H](O)C[C@]2(C)[C@@]1(O)C(=O)COP(=O)(O)O [BETAMETHASONE PHOSPHORIC ACID] | – | – | inhibition in vivo at 1 mg/kg (Rattus norvegicus [3]): 96%

Second part, led by results:

inhibition at 10 µM (CYP3A4) | Compound | IC50 (HUVEC) | other results
29% | CN(C)CCNCC(=O)Nc1cc(CSc2ncccc2C(=O)Nc2ccc(OC(F)(F)F)cc2)ccn1 | 18 nM | inhibition in vivo at 100 mg/kg (B16): 79%
10% | Cc1cc(C)cc(NC(=O)c2cccnc2SCc2ccnc(NC(=O)CN)c2)c1 | 48 nM | –
38% | CC(=O)Nc1cc(CSc2ncccc2C(=O)Nc2ccc(OC(F)(F)F)cc2)ccn1 | 3.9 nM | –
19% | CN(C)CC(=O)Nc1cc(CSc2ncccc2C(=O)Nc2ccc(OC(F)(F)F)cc2)ccn1 | 35 nM | –
14% | Cc1cc(C)cc(NC(=O)c2cccnc2SCc2ccnc(NC(=O)CNCCN(C)C)c2)c1 | 5.9 nM | inhibition in vivo at 3 mg/kg (Rattus norvegicus [2]): 55%; inhibition in vivo at 100 mg/kg (B16): 83%; inhibition in vivo at 10 mg/kg (Rattus norvegicus [1]): 70%
48% | Cc1cc(C)cc(NC(=O)c2cccnc2SCc2ccnc(C#N)c2)c1 | 3.5 nM | –
17% | O=C(CO)Nc1cc(CSc2ncccc2C(=O)Nc2ccc(OC(F)(F)F)cc2)ccn1 | 7.4 nM | inhibition in vivo at 100 mg/kg (B16): 85%
96% | Cc1cc(C)cc(NC(=O)c2cccnc2SCc2ccncc2)c1 | – | –
23% | Cc1cc(C)cc(NC(=O)c2cccnc2SCc2ccnc(NC(=O)CNCCCO)c2)c1 | 18 nM | inhibition in vivo at 100 mg/kg (B16): 77%
20% | CC(=O)Nc1cc(CSc2ncccc2C(=O)Nc2cc(C)cc(C)c2)ccn1 | < 0.91 nM | –
60% | Cc1cc(C)cc(NC(=O)c2cccnc2SCc2ccnc(Cl)c2)c1 | 12 nM | –
21% | Cc1cc(C)cc(NC(=O)c2cccnc2SCc2ccnc(N)c2)c1 | 5.8 nM | –
24% | CNC(=O)Nc1cc(CSc2ncccc2C(=O)Nc2cc(C)cc(C)c2)ccn1 | 8.8 nM | inhibition in vivo at 100 mg/kg (B16): 43%
69% | CSc1cc(CSc2ncccc2C(=O)Nc2cc(C)cc(C)c2)ccn1 | 100 nM | –
40% | Cc1cc(C)cc(NC(=O)c2cccnc2SCc2ccnc(F)c2)c1 | 13 nM | –
16% | Cc1cc(C)cc(NC(=O)c2cccnc2SCc2cc[n+]([O-])cc2)c1 | 24 nM | inhibition in vivo at 100 mg/kg (B16): 76%

Reference: ChEMBL document CHEMBL1667827, “Pyridylmethylthio derivatives as VEGF inhibitors: part 2” (Bioorg Med Chem Lett, 2011)
